# From PMC3135177 (Organic & biomolecular chemistry, 2010)
# Legend:
# Af2Sir2 = target: T1, Af2Sir2 (Archaeoglobus fulgidus, UniProt O30124); assay: Inhibition of sirtuin-catalyzed deacetylation, Af2Sir2; assay type: biochemical
# T1 sequence (O30124 1-253): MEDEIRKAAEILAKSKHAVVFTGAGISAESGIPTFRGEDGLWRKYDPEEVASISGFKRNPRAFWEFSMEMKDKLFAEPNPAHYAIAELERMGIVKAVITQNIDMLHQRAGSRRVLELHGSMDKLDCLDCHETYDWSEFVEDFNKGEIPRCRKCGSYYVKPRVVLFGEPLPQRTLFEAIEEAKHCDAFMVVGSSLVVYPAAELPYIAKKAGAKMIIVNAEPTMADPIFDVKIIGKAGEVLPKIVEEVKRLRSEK
# Yeast Sir2 = Yeast Sir2 (Saccharomyces cerevisiae, UniProt P06700); assay: Inhibition of sirtuin-catalyzed deacetylation, yeast Sir2; assay type: biochemical
# Chain of Yeast Sir2 (P06700 whole entry): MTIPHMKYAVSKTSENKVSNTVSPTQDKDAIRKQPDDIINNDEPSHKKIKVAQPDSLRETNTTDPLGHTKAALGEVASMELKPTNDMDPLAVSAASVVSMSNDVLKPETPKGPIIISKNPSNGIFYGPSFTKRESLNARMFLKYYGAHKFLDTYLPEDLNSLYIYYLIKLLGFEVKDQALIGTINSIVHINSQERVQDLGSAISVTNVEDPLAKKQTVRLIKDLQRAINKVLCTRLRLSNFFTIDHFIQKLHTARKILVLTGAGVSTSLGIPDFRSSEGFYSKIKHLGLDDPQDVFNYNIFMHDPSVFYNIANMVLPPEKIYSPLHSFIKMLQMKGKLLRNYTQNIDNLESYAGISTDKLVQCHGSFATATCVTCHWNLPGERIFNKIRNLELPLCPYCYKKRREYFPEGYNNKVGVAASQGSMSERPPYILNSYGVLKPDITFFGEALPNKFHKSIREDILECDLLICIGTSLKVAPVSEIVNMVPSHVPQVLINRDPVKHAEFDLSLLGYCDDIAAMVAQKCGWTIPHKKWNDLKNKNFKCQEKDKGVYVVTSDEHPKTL
# SirT1 [1] = target: T2, SirT1 (Homo sapiens, UniProt Q96EB6); assay: Inhibition of sirtuin-catalyzed deacetylation, SirT1; assay type: biochemical
# T2 sequence (Q96EB6 1-747): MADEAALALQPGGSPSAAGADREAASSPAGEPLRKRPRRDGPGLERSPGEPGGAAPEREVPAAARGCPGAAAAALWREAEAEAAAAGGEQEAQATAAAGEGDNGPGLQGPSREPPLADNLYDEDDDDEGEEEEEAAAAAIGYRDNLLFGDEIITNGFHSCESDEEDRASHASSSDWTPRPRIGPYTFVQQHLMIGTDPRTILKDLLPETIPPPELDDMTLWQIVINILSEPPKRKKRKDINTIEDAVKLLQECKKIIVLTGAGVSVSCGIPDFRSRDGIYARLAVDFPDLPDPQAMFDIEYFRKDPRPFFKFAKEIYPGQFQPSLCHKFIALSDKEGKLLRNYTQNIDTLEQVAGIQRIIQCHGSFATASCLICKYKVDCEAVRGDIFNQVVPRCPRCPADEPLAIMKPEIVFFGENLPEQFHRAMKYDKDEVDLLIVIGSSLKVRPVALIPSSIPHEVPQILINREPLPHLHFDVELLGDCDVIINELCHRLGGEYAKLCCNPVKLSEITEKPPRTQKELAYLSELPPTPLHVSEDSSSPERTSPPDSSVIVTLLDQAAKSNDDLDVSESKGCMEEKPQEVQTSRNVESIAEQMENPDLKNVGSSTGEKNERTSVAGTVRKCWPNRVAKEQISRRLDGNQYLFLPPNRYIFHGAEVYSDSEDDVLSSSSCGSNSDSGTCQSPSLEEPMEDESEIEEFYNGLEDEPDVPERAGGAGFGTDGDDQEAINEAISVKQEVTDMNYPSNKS
# In short: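 Purified SirT1 was incubated with NAD+, the test compound and an acetylated peptide substrate at 37 °C for 30–60 min. Activity was expressed as percent remaining, with uninhibited set at 100%, and plotted against log[test compound] in nM. IC50 came from a fit to v(%) = v(%)I − [v(%)I(10^x)/(10^x + IC50)].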
# SirT2 = target: T3, SirT2 (Homo sapiens, UniProt Q8IXJ6); assay: Inhibition of sirtuin-catalyzed deacetylation, SirT2; assay type: biochemical
# T3 sequence (Q8IXJ6 1-389): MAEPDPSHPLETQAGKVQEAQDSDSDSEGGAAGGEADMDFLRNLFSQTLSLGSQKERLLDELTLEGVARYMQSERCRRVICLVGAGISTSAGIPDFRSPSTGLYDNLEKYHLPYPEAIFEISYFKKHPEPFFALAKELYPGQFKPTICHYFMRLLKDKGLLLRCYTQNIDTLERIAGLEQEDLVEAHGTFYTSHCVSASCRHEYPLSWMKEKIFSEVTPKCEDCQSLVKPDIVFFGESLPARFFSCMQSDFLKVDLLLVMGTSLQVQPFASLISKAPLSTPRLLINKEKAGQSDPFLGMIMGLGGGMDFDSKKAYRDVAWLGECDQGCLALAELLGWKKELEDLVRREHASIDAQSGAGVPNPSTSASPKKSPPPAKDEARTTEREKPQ
# SirT1 [2] = target: T2, SirT1; settings: NAD+ as substrate on SIRT1; cited from earlier work
SMILES,IC50 (Af2Sir2),IC50 (Yeast Sir2),IC50 (SirT1 [1]),Ki (SirT1 [1]),IC50 (SirT2),Km (SirT1 [2])
"COC(=O)[C@H](C)NC(=O)[C@H](C)NC(=O)[C@H](CCCCNC(C)=S)NC(=O)c1ccc([N+](=O)[O-])cc1 [compound 1, N^α-4-nitrobenzoyl-N^ε-thioacetyl-lysinyl-alaninyl-alanine methyl ester]",131 ± 26 µM,19.5 ± 5.8 µM,6.5 ± 1 µM,611 nM,13.1 ± 0.54 µM,
NC(=O)c1ccc[n+]([C@@H]2O[C@H](COP(=O)([O-])OP(=O)(O)OC[C@H]3O[C@@H](n4cnc5c(N)ncnc54)[C@H](O)[C@@H]3O)[C@@H](O)[C@H]2O)c1 [NAD^+],,,,,,165 µM
